The results in this text go back to ChEMBL document CHEMBL2311438, “Synthesis and biological evaluation of 4-hydroxy-4-(4-methoxyphenyl)-substituted proline and pyrrolidin-2-ylacetic acid derivatives as GABA uptake inhibitors” (Bioorg Med Chem, 2013).

Some results are limits rather than exact numbers.

The nature of assay [1]: Inhibition of GAT3-mediated [3H]GABA uptake in porcine brain stem membrane fraction 2C compound preincubated for 10 mins by scintillation counting. It is filed as cell membranes, Sus scrofa. The essentials: (§1)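 50 nM [³H]GABA plus unlabelled GABA added, then 4 min at 37 °C. Stopped by filtration through glass-fibre filters presoaked in 0.9% NaCl, washed, scintillation counted. Triplicate; IC50 as mean ± SEM.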

The species named for assay [2] is Sus scrofa. The experiment in a line: Inhibition of GAT3-mediated [3H]GABA uptake in porcine brain stem membrane fraction 2C assessed as remaining GABA uptake activity preincubated at 100 uM for 10 mins by scintillation counting. It is filed as cell membranes. The essentials: (§2)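 Preliminary single-concentration screen giving percent remaining GABA uptake. Membranes were preincubated with compound for 10 min at 37 °C in Tris-HCl pH 7.2 saline with glucose. Then 50 nM [³H]GABA plus unlabelled GABA was added for 4 min at 37 °C. Filtration harvest onto NaCl-presoaked glass-fibre filters, saline washes, liquid scintillation counting. IC50 pursued only when uptake fell below 50%.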

Assay [3] can be described thus: Inhibition of GAT1-mediated [3H]GABA uptake in porcine frontal cortex membrane fraction 2B compound preincubated for 10 mins by scintillation counting. The format is cell membranes, Sus scrofa. The essentials: as §1
Assay [4] in a line: Inhibition of GAT3-mediated [3H]GABA uptake in bovine brain stem membrane fraction 2C compound preincubated for 10 mins by scintillation counting. The format is cell membranes, Bos taurus. The essentials:
as §1

The nature of assay [5]: Inhibition of GAT1-mediated [3H]GABA uptake in bovine frontal cortex membrane fraction 2B compound preincubated for 10 mins by scintillation counting. The format is cell membranes, Bos taurus. The essentials: as §1
Assay [6] in a line: Inhibition of GAT3-mediated [3H]GABA uptake in calf brain stem membrane fraction 2C compound preincubated for 10 mins by scintillation counting. The format is cell membranes, Bos taurus. The essentials:
as §1

The species entered for assay [7] is Bos taurus. Nature of the assay: Inhibition of GAT3-mediated [3H]GABA uptake in calf brain stem membrane fraction 2C assessed as remaining GABA uptake activity preincubated at 100 uM for 10 mins by scintillation counting. It is filed as cell membranes. The essentials:
as §2

Assay [8] is filed under the species Bos taurus. Nature of the assay: Inhibition of GAT1-mediated [3H]GABA uptake in calf frontal cortex membrane fraction 2B assessed as remaining GABA uptake activity preincubated at 100 uM for 10 mins by scintillation counting. It is filed as cell membranes. The essentials: as §2
Assay [9] is described as follows: Inhibition of GAT1-mediated [3H]GABA uptake in calf frontal cortex membrane fraction 2B compound preincubated for 10 mins by scintillation counting. The format is cell membranes, Bos taurus. The essentials:
as §1

For assay [10], the species on record is Sus scrofa. Nature of the assay: Inhibition of GAT1-mediated [3H]GABA uptake in porcine frontal cortex membrane fraction 2B assessed as remaining GABA uptake activity preincubated at 100 uM for 10 mins by scintillation counting. The format is cell membranes. The essentials: as §2
For assay [11], the species on record is Bos taurus. Nature of the assay: Inhibition of GAT1-mediated [3H]GABA uptake in bovine frontal cortex membrane fraction 2B assessed as remaining GABA uptake activity preincubated at 100 uM for 10 mins by scintillation counting. It is filed as cell membranes. The essentials: as §2
Assay [12] is filed under the species Bos taurus. The experiment in a line: Inhibition of GAT3-mediated [3H]GABA uptake in bovine brain stem membrane fraction 2C assessed as remaining GABA uptake activity preincubated at 100 uM for 10 mins by scintillation counting. The format is cell membranes. The essentials:
as §2

Broadly, the IC50 is the concentration that inhibits the measured activity by half.

Consider `COc1ccc([C@@]2(O)C[C@H](CC(=O)O)N(CCC=C(c3sccc3C)c3sccc3C)C2)cc1`, for which the figures for the IC50 in assay [1] and in assay [3] were greater than 100 µM and 114 µM, respectively. In the assay filed under Sus scrofa [2], the Activity is greater than 50%.

`COc1ccc(C(OCCN2C[C@@](O)(c3ccc(OC)cc3)C[C@H]2C(=O)O)(c2ccc(OC)cc2)c2ccc(OC)cc2)cc1`: the IC50 in assay [4] was 63.3 µM; in [5] it was 68.1 µM.

As for `COc1ccc([C@@]2(O)C[C@H](C(=O)O)N(CCC=C(c3ccccc3)c3ccccc3)C2)cc1`, the IC50 in assay [6] and in [9] was greater than 100 µM each time. Besides, the Activity in the assay listed under Bos taurus [7] and in the assay filed under Bos taurus [8] was greater than 50% in each case.

For the compound `COc1ccc([C@]2(O)CN[C@@H](CC(=O)O)C2)cc1`, the Activity in the assay listed under Sus scrofa [10] and in the assay listed under Sus scrofa [2] was greater than 50% in each case. The IC50 in [1] and in assay [3] was greater than 100 µM in each case.

As for `COc1ccc([C@]2(O)C[C@H](C(=O)O)N(CCC=C(c3ccccc3)c3ccccc3)C2)cc1`, the concentration for half-maximal inhibition (IC50) in [6] and in [9] was greater than 100 µM in each case. In addition, the Activity in the assay listed under Bos taurus [7] and in the assay filed under Bos taurus [8] was greater than 50% throughout.

As to `COc1ccc(C(OCCN2C[C@](O)(c3ccc(OC)cc3)C[C@@H]2CC(=O)O)(c2ccc(OC)cc2)c2ccc(OC)cc2)cc1`, the figures for the IC50 in assay [1] and in assay [3] were 65.4 µM and 64.5 µM, respectively.

For the compound `COc1ccc([C@@]2(O)C[C@@H](C(=O)O)N(CCC=C(c3ccccc3)c3ccccc3)C2)cc1`, the IC50 in assay [4] and in assay [5] was greater than 100 µM in each case. Moreover, the Activity in the assay listed under Bos taurus [11] and in the assay listed under Bos taurus [12] was greater than 50% in each case.

For the compound `COc1ccc([C@]2(O)C[C@@H](C(=O)O)N(CCC=C(c3ccccc3)c3ccccc3)C2)cc1`, the IC50 is 237 µM in assay [4] and greater than 100 µM in assay [5]. Also, the Activity in the assay listed under Bos taurus [11] was greater than 50%.

`COc1ccc([C@]2(O)C[C@@H](CC(=O)O)N(CCC=C(c3sccc3C)c3sccc3C)C2)cc1`: the Activity in the assay listed under Sus scrofa [10] is greater than 50%. In addition, the IC50 in [1] is 124 µM; in assay [3] it was greater than 100 µM.

In the case of `COc1ccc([C@]2(O)CN[C@@H](C(=O)O)C2)cc1`, the Activity in the assay listed under Sus scrofa [10] and in the assay listed under Sus scrofa [2] was greater than 50% each time. The IC50 in [1] and in assay [3] was greater than 100 µM in each case.

With `COc1ccc(C(OCCN2C[C@](O)(c3ccc(OC)cc3)C[C@H]2CC(=O)O)(c2ccc(OC)cc2)c2ccc(OC)cc2)cc1`, the IC50 in assay [1] came to 66.7 µM; in assay [3], 48.4 µM.

As to `COc1ccc([C@@]2(O)CN[C@H](C(=O)O)C2)cc1`, the Activity in the assay listed under Sus scrofa [10] and in the assay filed under Sus scrofa [2] was greater than 50% in each case. Besides, the IC50 in assay [1] and in [3] was greater than 100 µM each time.

In the case of `COc1ccc(C(OCCN2C[C@@](O)(c3ccc(OC)cc3)C[C@H]2CC(=O)O)(c2ccc(OC)cc2)c2ccc(OC)cc2)cc1`, the IC50 in [1] was determined as 78.9 µM; in assay [3], 75.2 µM.

Regarding `COc1ccc(C(OCCN2C[C@@](O)(c3ccc(OC)cc3)C[C@@H]2CC(=O)O)(c2ccc(OC)cc2)c2ccc(OC)cc2)cc1`, the IC50 in assay [1] was 66.1 µM; in assay [3], 59.2 µM.

Consider `COc1ccc(C(OCCN2C[C@](O)(c3ccc(OC)cc3)C[C@H]2C(=O)O)(c2ccc(OC)cc2)c2ccc(OC)cc2)cc1`, for which the values for the 50% inhibitory concentration (IC50) in assay [4] and in [5] were 29.7 µM and 45.1 µM, respectively.

For `COc1ccc([C@]2(O)C[C@H](CC(=O)O)N(CCC=C(c3sccc3C)c3sccc3C)C2)cc1`, the Activity in the assay listed under Sus scrofa [10] and in the assay listed under Sus scrofa [2] was greater than 50% in each case. Also, the IC50 in assay [1] and in assay [3] was greater than 100 µM in each case.

Turning to `COc1ccc([C@@]2(O)C[C@@H](CC(=O)O)N(CCC=C(c3sccc3C)c3sccc3C)C2)cc1`, in the assay filed under Sus scrofa [10], the Activity was greater than 50%. Further, the IC50 in assay [1] was 122 µM; in assay [3], greater than 100 µM.

On to `COc1ccc(C(OCCN2C[C@@](O)(c3ccc(OC)cc3)C[C@@H]2C(=O)O)(c2ccc(OC)cc2)c2ccc(OC)cc2)cc1`, for which the IC50 was found to be 38 µM in assay [1] and 56 µM in assay [3].

`COc1ccc([C@@]2(O)CN[C@H](CC(=O)O)C2)cc1`: the Activity in the assay filed under Sus scrofa [10] and in the assay listed under Sus scrofa [2] was greater than 50% throughout. The IC50 in assay [1] and in assay [3] was greater than 100 µM each time.

`COc1ccc(C(OCCN2C[C@](O)(c3ccc(OC)cc3)C[C@@H]2C(=O)O)(c2ccc(OC)cc2)c2ccc(OC)cc2)cc1`: the IC50 in [4] is greater than 100 µM; in assay [3], 71 µM. In addition, the Activity in the assay listed under Bos taurus [12] was greater than 50%.
